In brackets after ≈: the same amount, converted by molar mass. Activity calls are given as the source filed them. The calls are words filed in the database; no cut-off is given here.
Columns and labels:
[1] = test system: Staphylococcus epidermidis; experiment: Antimicrobial activity against Staphylococcus epidermidis ATCC 12228 at 400 ug after 18 hrs by disc-diffusion method; format: functional; conditions: ATCC 12228, 18 h, read-out: IZ
Procedure, shortened: (§1)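 Disc diffusion on Mueller-Hinton II agar per CLSI; 9 mm paper discs loaded with 400 µg compound from DMSO solution, dried, placed on agar; growth inhibition zone diameter read after 18 h at 35°C.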

[2] = test system: CCRF-SB; experiment: Cytotoxicity against human CCRF-SB cells after 96 hrs by MTT assay; format: functional
Procedure, shortened: (§2)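 Leukaemia/lymphoma lines seeded at 1×10^5 cells/ml in RPMI-1640 with 10% FCS and penicillin/streptomycin; incubated with serial dilutions at 37°C, 5% CO2; viability by MTT after 96 h; value is concentration reducing proliferation by 50%, with untreated controls undergoing at least three rounds of multiplication.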

[3] = test system: Proteus vulgaris; experiment: Antimicrobial activity against Proteus vulgaris NCTC 4635 at 400 ug after 18 hrs by disc-diffusion method; format: functional; procedure, shortened: as §1
[4] = test system: Staphylococcus aureus; experiment: Antimicrobial activity against Staphylococcus aureus ATCC 29213 at 400 ug after 18 hrs by disc-diffusion method; format: functional; conditions: ATCC 29213, 18 h, read-out: IZ; procedure, shortened: as §1
[5] = test system: Staphylococcus aureus; experiment: Antimicrobial activity against Staphylococcus aureus ATCC 6538 after 18 hrs by twofold serial microdilution method; format: functional; conditions: ATCC 6538, 18 h
[6] = test system: Coxsackievirus B5; experiment: Antiviral activity against Human coxsackievirus B5 ATCC VR-29 infected in African green monkey Vero 76 cells assessed as reduction of virus-plaque formation after 3 days by crystal violet staining; format: functional, organism-based; conditions: Enterovirus B, ATCC VR-29, Vero, 72 h
Procedure, shortened: (§3)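 Plaque reduction: Vero-76 at 2x10^5 cells/well grown to confluent monolayers, infected 2 h at 50–100 PFU/well; after removing unadsorbed virus, overlay of D-MEM, 1% inactivated FBS, 0.75% methylcellulose with or without serial compound dilutions; 3 days at 37°C, fixed and stained with crystal violet in 50% ethanol, plaques counted; EC50 by linear regression.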

[7] = Antiviral activity against Bovine viral diarrhea virus 1-NADL ATCC VR-534 infected in MDBK cells assessed as protection against virus-induced cytopathogenicity after 3 to 4 days by MTT assay; format: functional, cell-based; conditions: Bovine viral diarrhea virus isolates and strains, ATCC VR-534, MDBK
Procedure, shortened: (§4)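 Cells seeded in 96-well plates (BHK 5x10^4, MDBK 3x10^4 cells/well), grown overnight to confluence, infected at m.o.i. 0.01 (BHK for Reo-1, MDBK for BVDV); serial compound dilutions in maintenance medium with 0.5% inactivated FBS added after 1 h; viability by MTT after 3–4 days at 37°C; EC50 for 50% protection by linear regression.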

[8] = test system: Staphylococcus aureus; experiment: Antimicrobial activity against Staphylococcus aureus ATCC 25923 after 18 hrs by twofold serial microdilution method; format: functional; conditions: ATCC 25923, 18 h
[9] = test system: Vaccinia virus; experiment: Antiviral activity against Human Vaccinia virus ATCC VR-1549 infected in African green monkey Vero 76 cells assessed as reduction of virus-plaque formation after 3 days by crystal violet staining; format: functional, organism-based; conditions: Orthopoxvirus vaccinia, ATCC VR-1549, Vero, 72 h
[10] = test system: Human alphaherpesvirus 1; experiment: Antiviral activity against Human herpesvirus 1 KOS ATCC VR-1493 infected in African green monkey Vero 76 cells assessed as reduction of virus-plaque formation after 3 days by crystal violet staining; format: functional, organism-based; conditions: Human alphaherpesvirus 1, KOS ATCC VR1493, Vero, 72 h; procedure, shortened: as §3
[11] = test system: Vesicular stomatitis virus; experiment: Antiviral activity against Vesicular stomatitis virus ATCC VR 1540 infected in African green monkey Vero 76 cells assessed as reduction of virus-plaque formation after 2 days by crystal violet staining; format: functional, organism-based; conditions: ATCC VR 1540, Vero, 48 h
[12] = test system: Mycobacterium tuberculosis; experiment: Antimycobacterial activity against drug-sensitive Mycobacterium tuberculosis Spec. 192; format: functional
Procedure, shortened: (§5)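 Classical test-tube successive-dilution method in Youmans' modification of Proskauer and Beck liquid medium with 10% bovine serum. Inoculum came from 14-day cultures. DMSO stock was 10 mg/mL, diluted geometrically in medium. Tubes were incubated at 37 °C. Concentrations tested were 3.1, 6.2, 12.5, 25, 50 and 100 µg/ml. MIC is the minimum concentration inhibiting growth relative to compound-free tubes.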

[13] = test system: Staphylococcus aureus; experiment: Antimicrobial activity against Staphylococcus aureus ATCC 6538 at 400 ug after 18 hrs by disc-diffusion method; format: functional; conditions: ATCC 6538, 18 h, read-out: IZ; procedure, shortened: as §1
[14] = test system: Human immunodeficiency virus 1; experiment: Antiviral activity against HIV1 3B infected in human MT4 cells assessed as protection against virus-induced cytopathogenicity by MTT assay; format: functional, organism-based; conditions: Human immunodeficiency virus 1, 3B
[15] = test system: Enterococcus hirae; experiment: Antimicrobial activity against Enterococcus hirae ATCC 10541 at 400 ug after 18 hrs by disc-diffusion method; format: functional; procedure, shortened: as §1
[16] = test system: Staphylococcus aureus; experiment: Antimicrobial activity against Staphylococcus aureus ATCC 29213 after 18 hrs by twofold serial microdilution method; format: functional; conditions: ATCC 29213, 18 h
[17] = test system: Staphylococcus aureus; experiment: Antimicrobial activity against Staphylococcus aureus ATCC 25923 at 400 ug after 18 hrs by disc-diffusion method; format: functional; conditions: ATCC 25923, 18 h, read-out: IZ; procedure, shortened: as §1
[18] = test system: Mycobacterium tuberculosis; experiment: Antimycobacterial activity against Mycobacterium tuberculosis H37Rv ATCC 25618; format: functional; procedure, shortened: as §5
[19] = test system: Bacillus subtilis; experiment: Antimicrobial activity against Bacillus subtilis ATCC 6633 at 400 ug after 18 hrs by disc-diffusion method; format: functional; conditions: ATCC 6633, 18 h, read-out: IZ; procedure, shortened: as §1
[20] = test system: Mammalian orthoreovirus 1; experiment: Antiviral activity against Reovirus type-1 ATCC VR-214 infected in BHK cells assessed as protection against virus-induced cytopathogenicity after 3 to 4 days by MTT assay; format: functional, cell-based; conditions: Mammalian orthoreovirus 1, ATCC VR-214, BHK; procedure, shortened: as §4
[21] = test system: Poliovirus 1; experiment: Antiviral activity against Poliovirus type 1 ATCC VR-1562 infected in African green monkey Vero 76 cells assessed as reduction of virus-plaque formation after 2 days by crystal violet staining; format: functional, organism-based; conditions: Enterovirus C, ATCC VR-1562, Vero, 48 h
[22] = test system: CCRF-CEM; experiment: Cytotoxicity against human CCRF-CEM cells after 96 hrs by MTT assay; format: functional; procedure, shortened: as §2
[23] = Cytotoxicity against bovine MDBK cells assessed as cell viability after 48 to 96 hrs by MTT assay; format: cell-based, Bos taurus; conditions: cattle
[24] = test system: Bacillus cereus; experiment: Antimicrobial activity against Bacillus cereus ATCC 11778 at 400 ug after 18 hrs by disc-diffusion method; format: functional; conditions: ATCC 11778, 18 h, read-out: IZ; procedure, shortened: as §1
[25] = Cytotoxicity against BHK cells assessed as cell viability after 48 to 96 hrs by MTT assay; format: cell-based, Mesocricetus auratus; conditions: hamster
[26] = test system: Enterococcus faecalis; experiment: Antimicrobial activity against Enterococcus faecalis ATCC 29212 at 400 ug after 18 hrs by disc-diffusion method; format: functional; procedure, shortened: as §1
[27] = test system: Staphylococcus epidermidis; experiment: Antimicrobial activity against Staphylococcus epidermidis ATCC 12228 after 18 hrs by twofold serial microdilution method; format: functional; conditions: ATCC 12228, 18 h
[28] = Cytotoxicity against human MT4 cells; format: cell-based
[29] = test system: Staphylococcus epidermidis; experiment: Antimicrobial activity against Staphylococcus epidermidis ATCC 35984 at 400 ug after 18 hrs by disc-diffusion method; format: functional; conditions: ATCC 35984, 18 h, read-out: IZ; procedure, shortened: as §1
[30] = test system: Staphylococcus aureus; experiment: Antimicrobial activity against Staphylococcus aureus NCTC 4163 at 400 ug after 18 hrs by disc-diffusion method; format: functional; conditions: NCTC 4163, 18 h, read-out: IZ; procedure, shortened: as §1
[31] = test system: Micrococcus luteus; experiment: Antimicrobial activity against Micrococcus luteus ATCC 10240 at 400 ug after 18 hrs by disc-diffusion method; format: functional; conditions: ATCC 10240, 18 h, read-out: IZ; procedure, shortened: as §1
[32] = test system: WIL2-NS; experiment: Cytotoxicity against human WIL2-NS cells after 96 hrs by MTT assay; format: functional; procedure, shortened: as §2
[33] = test system: Yellow fever virus; experiment: Antiviral activity against Yellow fever virus 17D infected in BHK cells assessed as protection against virus-induced cytopathogenicity after 3 to 4 days by MTT assay; format: functional, cell-based
[34] = test system: Micrococcus luteus; experiment: Antimicrobial activity against Micrococcus luteus ATCC 9341 at 400 ug after 18 hrs by disc-diffusion method; format: functional; conditions: ATCC 9341, 18 h, read-out: IZ; procedure, shortened: as §1
[35] = test system: Staphylococcus epidermidis; experiment: Antimicrobial activity against Staphylococcus epidermidis ATCC 35984 after 18 hrs by twofold serial microdilution method; format: functional; conditions: ATCC 35984, 18 h
[36] = test system: Staphylococcus aureus; experiment: Antimicrobial activity against Staphylococcus aureus NCTC 4163 after 18 hrs by twofold serial microdilution method; format: functional; conditions: NCTC 4163, 18 h
[37] = Cytotoxicity against African green monkey Vero 76 cells assessed as cell viability after 48 to 96 hrs by crystal violet staining; format: cell-based; conditions: chlorocebus sabaeus

For FC(F)(F)c1cccc(NC(=S)Nc2cccc(Cl)c2)c1, the zone of inhibition at 400 µg/disc [1] was 28 mm, the CC50 [2] was 9.6 µM and the “inhibition zone (IZ)” value [3] was “inactive”. The zone of inhibition at 400 µg/disc [4] was 27 mm, the MIC [5] was 32 µg/mL (≈ 96.7 µM) and the EC50 [6] was greater than 20 µM. It also gave an EC50 [7] greater than 19 µM, an MIC [8] of 32 µg/mL (≈ 96.7 µM) and an EC50 [9] greater than 20 µM. The EC50 [10] was greater than 20 µM, the EC50 [11] was greater than 20 µM and the MIC [12] was 100 µg/mL (≈ 302 µM). The zone of inhibition at 400 µg/disc [13] was 29 mm, the EC50 [14] was greater than 10 µM and the “inhibition zone (IZ)” value [15] was “inactive”. The MIC [16] was 32 µg/mL (≈ 96.7 µM), the zone of inhibition at 400 µg/disc [17] was 27 mm and the MIC [18] was 100 µg/mL (≈ 302 µM). The zone of inhibition at 400 µg/disc [19] was 26 mm, the EC50 [20] was greater than 9.5 µM and the EC50 [21] was greater than 20 µM. It also gave a CC50 [22] of 9.1 µM, a CC50 [23] of 19 µM and a zone of inhibition at 400 µg/disc [24] of 23 mm. It also gave a CC50 [25] of 9.5 µM, a zone of inhibition at 400 µg/disc ([26]; ATCC 29212, 18 h, read-out: IZ) of 20 mm and an MIC [27] of 32 µg/mL (≈ 96.7 µM). It also gave a CC50 [28] of 10 µM, a zone of inhibition at 400 µg/disc [29] of 26 mm and a zone of inhibition at 400 µg/disc [30] of 29 mm. For the same molecule, the zone of inhibition at 400 µg/disc [31] was 27 mm, the CC50 [32] was 11 µM and the EC50 [33] was greater than 9.5 µM. For the same molecule, the zone of inhibition at 400 µg/disc [34] was 30 mm, the MIC [35] was 64 µg/mL (≈ 193 µM) and the MIC [36] was 32 µg/mL (≈ 96.7 µM). It also gave a CC50 [37] of 20 µM.

With N#Cc1ccc(NC(=S)Nc2cccc(C(F)(F)F)c2)cc1 the zone of inhibition at 400 µg/disc [1] was 18 mm, the CC50 [2] was 8.3 µM and the “inhibition zone (IZ)” value [3] was “inactive”. The zone of inhibition at 400 µg/disc [4] was 18 mm, the MIC [5] was 64 µg/mL (≈ 199 µM) and the EC50 [6] was greater than 10 µM. The EC50 [7] was greater than 10 µM, the MIC [8] was 64 µg/mL (≈ 199 µM) and the EC50 [9] was greater than 10 µM. The EC50 [10] was greater than 10 µM, the EC50 [11] was greater than 10 µM and the MIC [12] was greater than 100 µg/mL. For the same molecule, the zone of inhibition at 400 µg/disc [13] was 22 mm, the EC50 [14] was greater than 7 µM and the “inhibition zone (IZ)” value [15] was “inactive”. For the same molecule, the MIC [16] was 64 µg/mL (≈ 199 µM), the zone of inhibition at 400 µg/disc [17] was 19 mm and the MIC [18] was greater than 100 µg/mL. The zone of inhibition at 400 µg/disc [19] was 19 mm, the EC50 [20] was greater than 9.5 µM and the EC50 [21] was greater than 10 µM. It also gave a CC50 [22] of 8.7 µM, a CC50 [23] of 10 µM and a zone of inhibition at 400 µg/disc [24] of 19 mm. The CC50 [25] was 9.5 µM, the “inhibition zone (IZ)” value [26] was “inactive” and the MIC [27] was 64 µg/mL (≈ 199 µM). For the same molecule, the CC50 [28] was 7 µM, the zone of inhibition at 400 µg/disc [29] was 20 mm and the zone of inhibition at 400 µg/disc [30] was 20 mm. It also gave a zone of inhibition at 400 µg/disc [31] of 16 mm, a CC50 [32] of 9.2 µM and an EC50 [33] greater than 9.5 µM. For the same molecule, the zone of inhibition at 400 µg/disc [34] was 18 mm, the MIC [35] was 64 µg/mL (≈ 199 µM) and the MIC [36] was 128 µg/mL (≈ 398 µM). The CC50 [37] was 10 µM.

From ChEMBL document CHEMBL3616436, “Synthesis, cytotoxicity and antimicrobial activity of thiourea derivatives incorporating 3-(trifluoromethyl)phenyl moiety” (Eur J Med Chem, 2015)
